Screening data from PubChem BioAssay.
Sampled rows, rich in hits. Any-hit rate of the full collection: about 1.2%.
proCasp3 act: activators of human procaspase-3 D3A mutant, primary screen, biochemical, absorbance, PC-3 D3A mutant, single concentration | recombinant procaspase-3 D3A, Ac-DEVD-pNA absorbance 405 nm | activation, % at 8.5 µM | 330,000 tested, 0.11% active | AID 463141, 2010;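 active = activation above the mean of all tested compounds plus 3 SD, cut at about 21% in these data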;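 note: 0% = DMSO alone and 100% = DMSO wells spiked with extra 5 µM PC-3 D3A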
Target sequence (P42574 whole entry D9A/D28A/D175A): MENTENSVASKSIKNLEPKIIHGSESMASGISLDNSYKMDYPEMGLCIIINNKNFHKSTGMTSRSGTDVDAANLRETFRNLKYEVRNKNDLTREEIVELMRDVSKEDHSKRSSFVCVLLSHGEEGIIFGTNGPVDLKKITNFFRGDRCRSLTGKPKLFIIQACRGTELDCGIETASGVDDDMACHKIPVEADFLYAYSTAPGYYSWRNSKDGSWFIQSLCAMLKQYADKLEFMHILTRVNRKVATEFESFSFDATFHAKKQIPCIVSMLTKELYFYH
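assay system = Procaspase-3 D3A mutant | signal = absorbance at 405 nm, 0 and 120 min | times = 1 h preincubation plus 2 h reaction at 25 °C | repeats = single replicate | read-out = % activation between DMSO and enzyme-spiked controls | medium = Zinc-free HEPES saline buffer with Triton X-100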
PP5 primary: PP5 phosphatase inhibitors, primary screen, biochemical, fluorescence; Serine/threonine-protein phosphatase 5 (Homo sapiens), P53041; purified PP5c, OMFP substrate fluorescence; inhibition, % at 6.7 µM; 320,000 tested, 0.18% active;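 active = inhibition above the campaign's mean inhibition across all tested compounds plus 3 SD, cut at about 9.5% in these data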;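 note: 0% = DMSO only and 100% = 100 µM cantharidin control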
proCasp7 act: procaspase-7 activators, primary screen, counter-screen for procaspase-3 activator project, biochemical, absorbance, HTS, human; recombinant procaspase-7, Ac-DEVD-pNA absorbance 405 nm; D23A/D198A/D206A triple mutant, cannot self-cleave; scale: DMSO 0, 5 µM enzyme 100; activation, % at 8.5 µM; 330,000 tested, 0.093% active; AID 463210, 2010;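 active = percent activation above the screen-wide mean plus 3 SD, cut at about 25% in these data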
Target sequence (P55210 whole entry D23A/D198A/D206A): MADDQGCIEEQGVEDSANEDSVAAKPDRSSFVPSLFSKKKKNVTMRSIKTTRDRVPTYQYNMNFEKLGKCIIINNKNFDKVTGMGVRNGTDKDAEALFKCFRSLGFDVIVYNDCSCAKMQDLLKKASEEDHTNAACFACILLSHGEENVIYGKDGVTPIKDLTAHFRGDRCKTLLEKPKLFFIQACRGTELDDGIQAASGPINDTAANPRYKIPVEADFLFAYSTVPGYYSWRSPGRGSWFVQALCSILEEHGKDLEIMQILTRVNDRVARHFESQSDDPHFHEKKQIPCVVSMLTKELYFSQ
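Test system: Procaspase-7 triple mutant (PC-7 D3A). Also added: Ac-DEVD-pNA substrate, 400 µM as added. Schedule: 1 h enzyme–compound preincubation and 2 h substrate reaction, both 25 °C. Signal: p-Nitroaniline absorbance at 405 nm, read at 0 and 120 min. Control set: low DMSO alone, high DMSO plus 5 µM PC-7.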
PP1 counter: PP1-alpha phosphatase inhibitors, primary screen, counter-screen for PP5 inhibitor project, biochemical, fluorescence, OMFP substrate, single point; Serine/threonine-protein phosphatase PP1-alpha catalytic subunit (Homo sapiens), P62136; purified PP1alpha; inhibition, % at 6.7 µM; 320,000 tested, 0.9% active; AID 2235, 2010;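 active = inhibition above the mean inhibition of all tested compounds plus 3 SD, computed separately for each screening campaign, cut at about 15% in these data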
PP1 inh confirm: PP1 phosphatase inhibitors, confirmation, biochemical, fluorescence, OMFP substrate, triplicate; inhibition, % at 6.7 µM; shares compounds with PP1 counter; purified PP1alpha; 1,900 tested, 52% active;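 active = mean PP1 inhibition above a set limit taken from the earlier primary screen, cut at about 15% in these data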
PP5 counter: PP5 phosphatase inhibition by PP1 hits, confirmation, counter-screen for PP1 inhibitor project, biochemical, fluorescence, triplicate; shares compounds with PP1 counter; purified PP5c, OMFP fluorescence; inhibition, % at 6.7 µM; 1,900 tested, 4% active; AID 2360, 2010;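 active = mean PP5 inhibition over triplicate wells above about 9.5% taken from the earlier PP1 screen, limit read from the data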
Numbers without * were called inactive.

How did COCC(=O)N(C)C[C@H]1N[C@@](C)(C(=O)OC)[C@H]2C(=O)N(Cc3ccccc3)C(=O)[C@@H]12 do in these assays?
proCasp3 act: 14.3; proCasp7 act: 17.1

What do the screens show for `Cc1nn(Cc2ccc(Cl)cc2Cl)c(C)c1NC(=O)CCl`?
proCasp3 act: 2.6; PP5 primary: -1.4; proCasp7 act: -2.4; PP1 counter: 0.8

How did COc1ccc(C(=O)CSc2nnc(CNc3ccc(C)cc3C)n2Cc2ccco2)cc1 do in these assays?
proCasp3 act: -1.9; PP5 primary: 9.0; proCasp7 act: 5.7; PP1 counter: 22.8*; PP1 inh confirm: 8.2; PP5 counter: 0.7

What do the screens show for `Clc1ccccc1C(c1ccccc1)(c1ccccc1)n1ccnc1`?
proCasp3 act: 1.4; PP5 primary: 0.8; proCasp7 act: -0.8; PP1 counter: 18.3*; PP1 inh confirm: 5.5; PP5 counter: -3.5

What do the screens show for `CN1CCN(C2Cc3ccc(F)cc3Sc3cc(F)c(Cl)cc32)CC1` (stereo unspecified)?
proCasp3 act: 0.9; PP5 primary: 4.5; proCasp7 act: -0.3; PP1 counter: 9.0

What do the screens show for `O=C(NCC(=O)N1CCCC(C(F)(F)F)C1)c1ccco1` (stereo unspecified)?
proCasp3 act: 0.1; PP5 primary: -2.8; proCasp7 act: 7.5; PP1 counter: 1.0

What do the screens show for `Cc1cccnc1NC(=O)c1cccc(NC(=O)CC2SC(N3CCCCC3)=NC2=O)c1` (stereo unspecified)?
proCasp3 act: 0.5; PP5 primary: 1.6; proCasp7 act: 3.5; PP1 counter: 1.4

What do the screens show for `CC1(C)Cc2c(c(N3CCOCC3)nc3sc(C(=O)Nc4ccc(Cl)cc4)c(N)c23)CO1`?
proCasp3 act: -13.0; PP5 primary: 2.1; proCasp7 act: -20.5; PP1 counter: -2.7

How did N#Cc1ccc(CSc2nnc(NC(=O)c3ccc4ncsc4c3)s2)cc1 do in these assays?
proCasp3 act: -7.3; PP5 primary: 2.7; proCasp7 act: -7.8; PP1 counter: 23.9*; PP1 inh confirm: 48.8*; PP5 counter: -1.6

Results for Cc1cc(C)c(NC(=O)CNC(=O)COC(=O)CNC(=O)c2ccc(Cl)cc2Cl)c(C)c1 ?
proCasp3 act: 7.0; PP5 primary: 3.3; proCasp7 act: 14.4; PP1 counter: -4.4

What do the screens show for `Cn1c(CCC(=O)O)nc2cc(S(=O)(=O)N3CCCCC3)ccc21`?
proCasp3 act: -9.6; PP5 primary: 1.1; proCasp7 act: -17.2; PP1 counter: -1.9

What do the screens show for `O=C(COC(=O)C1CC2CCCC(C1)C2=O)NC1CCCCC1` (stereo unspecified)?
proCasp3 act: -3.1; PP5 primary: -1.5; proCasp7 act: 3.4; PP1 counter: -5.8

What do the screens show for `Cc1ccc(N=Nc2ccc(O)c(P(=O)(c3ccccc3)c3ccccc3)c2)cc1`?
proCasp3 act: -22.5; PP5 primary: 2.2; proCasp7 act: -3.6; PP1 counter: 18.5*; PP1 inh confirm: 15.7*; PP5 counter: -3.5

Results for CCOC(=O)c1c(C)[nH]c(C(=O)OC/C(O)=C(\C#N)c2nc3ccccc3[nH]2)c1C ?
proCasp3 act: 6.2; PP5 primary: 0.4; proCasp7 act: 3.9; PP1 counter: 19.7*; PP1 inh confirm: 9.7; PP5 counter: 1.4

What do the screens show for `O=C(NCc1ccc(Cl)cc1)c1cc(-c2cccs2)on1`?
proCasp3 act: 8.2; PP5 primary: -0.3; proCasp7 act: 15.7; PP1 counter: 21.2*; PP1 inh confirm: 25.0*; PP5 counter: -2.5

What do the screens show for `CCn1c(SCC(=O)Nc2oc(-c3ccccc3)c(-c3ccccc3)c2C#N)nnc1-c1ccco1`?
proCasp3 act: -2.1; PP5 primary: 1.0; proCasp7 act: 6.1; PP1 counter: 18.0*; PP1 inh confirm: 9.9; PP5 counter: -0.7

What do the screens show for `N#CCC(=O)N/N=C/c1ccc(N2N=C(c3ccccc3)CC2c2ccccc2)cc1` (stereo unspecified)?
proCasp3 act: -54.5; PP5 primary: 7.7; proCasp7 act: -37.3; PP1 counter: 24.7*; PP1 inh confirm: 17.4*; PP5 counter: -0.1

What do the screens show for `N#C/C(=C/c1ccc(Sc2nc3ccccc3[nH]2)o1)c1ccccc1F`?
proCasp3 act: -13.7; PP5 primary: 6.7; proCasp7 act: -14.0; PP1 counter: 36.8*; PP1 inh confirm: 3.5; PP5 counter: -0.2

What do the screens show for `O=C(O)c1cc(-c2ccc(N3CCOCC3)cc2)nn1-c1ccc(F)cc1`?
proCasp3 act: 4.5; PP5 primary: 2.4; proCasp7 act: 3.6; PP1 counter: 41.7*; PP1 inh confirm: 31.4*; PP5 counter: -3.6

Results for O=C(COc1ccc(-c2ccccc2)cc1)N/N=C/c1ccccc1Br ?
proCasp3 act: 1.7; PP5 primary: 6.0; proCasp7 act: -10.3; PP1 counter: 17.8*; PP1 inh confirm: 3.2; PP5 counter: -0.9

What do the screens show for `COc1ccc([N+](=O)[O-])cc1NC(=O)COC(C)=O`?
proCasp3 act: 13.1; PP5 primary: 2.3; proCasp7 act: -0.1; PP1 counter: -2.3

Results for COC/C=C/C1=CC2=CC(=O)C(C)(OC(=O)c3cnc4ccccc4n3)C(=O)C2=CN1Cc1ccc(OC)cc1 (stereo unspecified) ?
proCasp3 act: 3.4; PP5 primary: 3.3; proCasp7 act: -7.5; PP1 counter: 18.4*; PP1 inh confirm: 2.2; PP5 counter: 10.6*

How did O=C(CSCC(=O)N1CCCCC1)Nc1nc(-c2ccc(Cl)s2)cs1 do in these assays?
proCasp3 act: 0.7; PP5 primary: -0.1; proCasp7 act: 2.7; PP1 counter: 2.1

What do the screens show for `CCOC(=O)C1CCN(C(=O)Nc2ccc3nc(-c4ccco4)c(-c4ccco4)nc3c2)CC1`?
proCasp3 act: -10.7; PP5 primary: 5.0; proCasp7 act: -16.5; PP1 counter: 31.2*; PP1 inh confirm: 10.3; PP5 counter: 5.7

What do the screens show for `O=C1C(=O)N(c2cccc(Cl)c2)C(c2ccccc2[N+](=O)[O-])/C1=C(\O)c1ccccc1` (stereo unspecified)?
proCasp3 act: 1.3; PP5 primary: 2.1; proCasp7 act: -10.1; PP1 counter: -183.7; PP1 inh confirm: 2.1; PP5 counter: -1.6

What do the screens show for `Cc1ccc2[nH]c(=O)c3cc(C(=O)NC(C)C)sc3c2c1`?
proCasp3 act: -0.7; PP5 primary: 4.0; proCasp7 act: 1.9; PP1 counter: 3.1
